Measurements reported in ChEMBL document CHEMBL4513216, “Probing the Open Global Health Chemical Diversity Library for Multistage-Active Starting Points for Next-Generation Antimalarials” (ACS Infect Dis, 2020).

test: Toxicity liver stage against HepG2, at 10uM; format: cell-based; set-up: test concentration 10 uM, cell line HepG2-A16-CD81EGFP; conditions: human, HepG2-A16-CD81EGFP cells; read-out: INHIBITION
In short: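 Uninfected HepG2-A16-CD81EGFP cells, 3 × 10^3 per well, 1536-well, plated on prespotted compound at 10 μM final, parasite-free screening media added to match infected plates; puromycin 10 μM positive, DMSO 0.5% negative; run in parallel with 48 h PbLuc assay at 37 °C, 5% CO2; viability by CellTiter-Glo luminescence, normalized to controls.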

Q: With `Cc1ccc2[nH]c([C@H]3CCN(CC4CCCCC4)C3)nc2c1` as the compound, how does the cytotoxicity at 10 µM read?
A: -3.45%

Q: For `CO[C@@H]1CN(c2ccccc2)S(=O)(=O)[C@@]12CCN(C(=O)N(C)C)C2`, which cytotoxicity at 10 µM is on record?
A: 10.1%

Q: With `COc1ccc2nnc(CCCC(=O)NCCc3ccccn3)n2n1` as the compound, how does the cytotoxicity at 10 µM read?
A: -9.49%

Q: For `O=C(CCc1ccccc1)NCC1CCN(Cc2cccs2)CC1`, which cytotoxicity at 10 µM is on record?
A: -2.68%

Q: Which cytotoxicity at 10 µM does the source give for `COc1ccc(S(=O)(=O)NCC(O)c2sccc2C)cc1Cl` (centres undefined) here?
A: 1.17%

Q: With `CCc1ccc(S(=O)(=O)N2CCN(CCn3ccnc3)CC2)cc1` as the compound, how does the cytotoxicity at 10 µM read?
A: -8.81%

Q: For `c1ccc(-c2nnn3c2COC(CNCc2ccccn2)C3)cc1` (centres undefined), which cytotoxicity at 10 µM is on record?
A: 0.595%

Q: Which cytotoxicity at 10 µM does the source give for `Cc1nc(C)c(C(=O)N2Cc3ccccc3OCC2Cn2ccnc2)s1` (centres undefined) here?
A: 9.21%

Q: Which cytotoxicity at 10 µM does the source give for `CC(C)(C)CN1CCCC(c2nccnc2Nc2cnccn2)C1` (centres undefined) here?
A: 5.37%

Q: For `CCN(CC)S(=O)(=O)N1C[C@@H](c2ccccc2)[C@H]2[C@H]1CCCCCN2C`, which cytotoxicity at 10 µM is on record?
A: -10.4%

Q: Which cytotoxicity at 10 µM does the source give for `O=C(Cc1ccccc1F)N1CCCCC1c1ccn2ccnc2n1` (centres undefined) here?
A: -3.83%

Q: Which cytotoxicity at 10 µM does the source give for `CNc1cccc(C2CCCN(C(=O)c3cscn3)C2)n1` (centres undefined) here?
A: -11.3%

Q: For `CCN(CC)C(=O)Cn1c(=O)n(Cc2ccco2)c2ncccc21`, which cytotoxicity at 10 µM is on record?
A: -6.77%

Q: Which cytotoxicity at 10 µM does the source give for `CN1CCCCC1c1ncc2c(n1)CCN(Cc1ccccc1Cl)C2` (centres undefined) here?
A: -1.67%

Q: With `C[C@H](C(=O)N1Cc2ccccc2CC2(CCCN2C)C1)c1ccccc1` (some centres undefined) as the compound, how does the cytotoxicity at 10 µM read?
A: 6.42%

Q: For `COC(=O)CNC(=O)c1ccn(-c2ccc(Cl)c(Cl)c2)n1`, which cytotoxicity at 10 µM is on record?
A: -8.77%

Q: With `CN1CCN(c2ccc(F)cc2NC(=O)NCc2ccon2)CC1` as the compound, how does the cytotoxicity at 10 µM read?
A: -6.84%

Q: For `COCCOCC(=O)NC1CCN(c2ccccn2)CC1`, which cytotoxicity at 10 µM is on record?
A: -0.555%

Q: For `CC(C)c1noc(C[S+]([O-])CC(=O)Nc2ccc(F)c(F)c2)n1` (centres undefined), which cytotoxicity at 10 µM is on record?
A: -8.82%

Q: Which cytotoxicity at 10 µM does the source give for `CC(Cc1c(F)cccc1F)NC(=O)NCc1ncnn1C` (centres undefined) here?
A: 12.9%

Q: Which cytotoxicity at 10 µM does the source give for `O=C(Nc1cccc(N2CCOCC2)c1)N[C@H](CO)c1ccccc1` here?
A: -8.1%

Q: With `CCCN(CCC)C(=O)c1cnn(C)c1C` as the compound, how does the cytotoxicity at 10 µM read?
A: -128%

Q: With `COC(=O)c1cccc(CNC(=O)CC(F)(F)F)c1` as the compound, how does the cytotoxicity at 10 µM read?
A: 17.4%

Q: For `O=C(Cn1nnn(-c2cccs2)c1=O)N(CC1CCOC1)C1CC1` (centres undefined), which cytotoxicity at 10 µM is on record?
A: -39.9%

Q: For `COc1ccccc1C(=O)NCCC(=O)Nc1c(C)nn(C)c1C`, which cytotoxicity at 10 µM is on record?
A: -9.49%

Q: For `O=C(OCC1CCN(c2ccccc2)C1)c1cscn1` (centres undefined), which cytotoxicity at 10 µM is on record?
A: 1.27%

Q: With `CN(C)c1ccccc1CN1CCCC(N2CCCC2=O)C1` (centres undefined) as the compound, how does the cytotoxicity at 10 µM read?
A: -9.13%

Q: Which cytotoxicity at 10 µM does the source give for `Cc1cnc(CN(Cc2ccc(Cl)s2)C2CCN(C)C2)o1` (centres undefined) here?
A: 14.5%

Q: With `CCS(=O)(=O)NCc1cc(Br)c(OC)c(OC)c1` as the compound, how does the cytotoxicity at 10 µM read?
A: -6.83%

Q: For `COC(=O)[C@H](C)NC(=O)c1cnc(Cc2ccc(F)cc2)s1`, which cytotoxicity at 10 µM is on record?
A: -10.9%

Q: With `COc1ccc(-c2nnc(SC(C)C(=O)NC3CCCC3)[nH]2)c(OC)c1` (centres undefined) as the compound, how does the cytotoxicity at 10 µM read?
A: 36.4%

Q: With `Cn1cc(C(=O)Nc2cccc(Oc3ccncc3)c2)ccc1=O` as the compound, how does the cytotoxicity at 10 µM read?
A: -1.21%

Q: Which cytotoxicity at 10 µM does the source give for `Cc1c(I)cccc1C(=O)NCc1nnc[nH]1` here?
A: -2.86%

Q: With `CNC(=O)c1cccc(CNC(C)c2cc(C)ccc2OC(F)F)c1` (centres undefined) as the compound, how does the cytotoxicity at 10 µM read?
A: 20.2%

Q: With `COCC(NC(=O)c1cn(-c2cccc(Cl)c2F)nn1)C1CC1` (centres undefined) as the compound, how does the cytotoxicity at 10 µM read?
A: 11.1%

Q: With `CCCc1ccc(S(=O)(=O)NC2(CC(N)=O)CCC2)cc1` as the compound, how does the cytotoxicity at 10 µM read?
A: 17.9%

Q: Which cytotoxicity at 10 µM does the source give for `CC(c1nnc(-c2cccs2)o1)N1CCn2c(nnc2C2CC2)C1` (centres undefined) here?
A: 17.7%

Q: Which cytotoxicity at 10 µM does the source give for `COCC(O)CN(C)C(=O)NCc1ccc(-c2ccn[nH]2)cc1` (centres undefined) here?
A: 1.81%

Q: With `CC1(c2ccc(Br)cc2)CC(=O)N(CC(N)=O)C1=O` (centres undefined) as the compound, how does the cytotoxicity at 10 µM read?
A: 2.05%

Q: With `CCSc1ccc(C(C)NC(=O)CNS(C)(=O)=O)cc1` (centres undefined) as the compound, how does the cytotoxicity at 10 µM read?
A: 10.4%

Q: Which cytotoxicity at 10 µM does the source give for `COc1cccc(C2=CCN(CCN3CCCC3=O)CC2)c1` here?
A: -10.6%

Q: With `N#Cc1cc(F)c(NCc2ccc(F)cc2)c(F)c1` as the compound, how does the cytotoxicity at 10 µM read?
A: -57%

Q: With `COCc1ccc(CNC(=O)C2=NN(c3ccccc3)C(=O)CN2)cc1` as the compound, how does the cytotoxicity at 10 µM read?
A: 26.7%

Q: With `Cc1ccc(C(=O)NCCCNS(C)(=O)=O)cc1-n1cccc1` as the compound, how does the cytotoxicity at 10 µM read?
A: -10%

Q: For `CN(C)C[C@@H]1C[C@@H]2CN(Cc3nccn3C)CC[C@@H]2N1CC1CC1`, which cytotoxicity at 10 µM is on record?
A: -101%

Q: Which cytotoxicity at 10 µM does the source give for `CC(=O)N1CCO[C@@H]2CN(C(=O)NCc3ccccc3)CC[C@@H]2C1` here?
A: -97.7%

Q: With `Cc1nc(CO[C@H]2CN(C(=O)c3cccnc3)[C@@H]3COC[C@H]23)cs1` as the compound, how does the cytotoxicity at 10 µM read?
A: -110%

Q: Which cytotoxicity at 10 µM does the source give for `CN(C)CCN1CCO[C@@H]2CN(C(=O)Cc3ccsc3)CC[C@@H]2C1` here?
A: -119%

Q: For `N#Cc1ccc(C(=O)N2CCn3cc(CN4CCCCC4)nc3C2)cc1`, which cytotoxicity at 10 µM is on record?
A: -84.7%

Q: With `CCN(C)c1ncnc2c1CCN(C(=O)c1cccn1C)CC2` as the compound, how does the cytotoxicity at 10 µM read?
A: -67.8%

Q: With `CCOCC1CN(C(=O)Cc2ccccn2)Cc2cn(C)nc21` (centres undefined) as the compound, how does the cytotoxicity at 10 µM read?
A: 1.86%

Q: With `O=C(O)CNc1cc(-c2nccnc2N2CCCC2)c2cc[nH]c2n1` as the compound, how does the cytotoxicity at 10 µM read?
A: 4.9%

Q: For `Cc1nccn1CCC(=O)N1CCCN(CCCc2ccccc2)CC1`, which cytotoxicity at 10 µM is on record?
A: -13.6%

Q: With `Cc1c[nH]c(CN2CCCCC2CCn2cccn2)c(C)c1=O` (centres undefined) as the compound, how does the cytotoxicity at 10 µM read?
A: 3.69%
